Measured values: ChEMBL document CHEMBL1124663, “Design, synthesis, antineoplastic activity, and chemical properties of bis(carbamate) derivatives of 4,5-bis(hydroxymethyl)imidazole” (J Med Chem, 1989)

Experiments:
Mus musculus [1] = assay: Toxicity day evaluation was carried out on day 5 for animal dosed with 12.5 mg/kg compound; 6/6; assay type: organism-based; design: dose 12.5 mg/kg; settings: in vivo
Mus musculus [2] = assay: Body Weight Difference (BWD) of test animals administered with 50 mg/kg compound is determined on day 5 for P388 tumor cells; assay type: functional
In short: (§1)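 P388 leukaemia: about 10^6 cells in ascitic fluid inoculated ip on day 0 (CD2F1 mice). Compound given ip in normal saline as a freshly prepared solution or suspension, once daily on days 1–5. Treated-minus-control body weight difference in g, taken as day 5 minus day 1 weight. Groups of six.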

Mus musculus [3] = assay: Ability of 50 mg/kg of compound to kill tumor cells in mice is expressed as the log of the tumor cell population at the onset of treatment minus the log of the tumor cell population at the end of treatment.; assay type: functional
Mus musculus [4] = assay: Toxicity day evaluation was carried out on day 5 for animal dosed with 400 mg/kg compound; 3/6; assay type: organism-based; design: dose 400 mg/kg; settings: in vivo
Mus musculus [5] = assay: Toxicity day evaluation was carried out on day 5 for animal dosed with 25 mg/kg compound; 6/6; assay type: organism-based; design: dose 25 mg/kg; settings: in vivo
Mus musculus [6] = assay: Ability of 200 mg/kg of compound to kill tumor cells in mice is expressed as the log of the tumor cell population at the onset of treatment minus the log of the tumor cell population at the end of treatment.; assay type: functional
Mus musculus [7] = assay: Toxicity day evaluation was carried out on day 5 for animal dosed with 50 mg/kg compound; 6/6; assay type: organism-based; design: dose 50 mg/kg; settings: in vivo
Mus musculus [8] = assay: Body Weight Difference (BWD) of test animals administered with 100 mg/kg compound is determined on day 5 for P388 tumor cells; assay type: functional; in short: as §1
Mus musculus [9] = assay: Body Weight Difference (BWD) of test animals administered with 25 mg/kg compound is determined on day 5 for P388 tumor cells; assay type: functional; in short: as §1
Mus musculus [10] = assay: The percent of the median survival time of test mice compared to control mice is determined for mice administered with 50 mg/kg compound.; assay type: functional
Mus musculus [11] = assay: Toxicity day evaluation was carried out on day 5 for animal dosed with 200 mg/kg compound; 6/6; assay type: organism-based; design: dose 200 mg/kg; settings: in vivo
Mus musculus [12] = assay: Body Weight Difference (BWD) of test animals administered with 400 mg/kg compound is determined on day 5 for P388 tumor cells; assay type: functional; in short: as §1
Mus musculus [13] = assay: Ability of 100 mg/kg of compound to kill tumor cells in mice is expressed as the log of the tumor cell population at the onset of treatment minus the log of the tumor cell population at the end of treatment.; assay type: functional
Mus musculus [14] = assay: Toxicity day evaluation was carried out on day 5 for animal dosed with 100 mg/kg compound; 6/6; assay type: organism-based; design: dose 100 mg/kg; settings: in vivo
Mus musculus [15] = assay: Body Weight Difference (BWD) of test animals administered with 200 mg/kg compound is determined on day 5 for P388 tumor cells; assay type: functional; in short: as §1
Mus musculus [16] = assay: The percent of the median survival time of test mice compared to control mice is determined for mice administered with 12.5 mg/kg compound.; assay type: functional
Mus musculus [17] = assay: Body Weight Difference (BWD) of test animals administered with 12.5 mg/kg compound is determined on day 5 for P388 tumor cells; assay type: functional; in short: as §1
Mus musculus [18] = assay: The percent of the median survival time of test mice compared to control mice is determined for mice administered with 100 mg/kg compound; assay type: functional
Mus musculus [19] = assay: Toxicity day evaluation was carried out on day 5 for animal dosed with 400 mg/kg compound; 6/6; assay type: organism-based; design: dose 400 mg/kg; settings: in vivo
Mus musculus [20] = assay: The percent of the median survival time of test mice compared to control mice is determined for mice administered with 200 mg/kg compound; assay type: functional
Mus musculus [21] = assay: The percent of the median survival time of test mice compared to control mice is determined for mice administered with 400 mg/kg compound; assay type: functional
Mus musculus [22] = assay: Ability of 25 mg/kg of compound to kill tumor cells in mice is expressed as the log of the tumor cell population at the onset of treatment minus the log of the tumor cell population at the end of treatment.; assay type: functional
Mus musculus [23] = assay: The percent of the median survival time of test mice compared to control mice is determined for mice administered with 400 mg/kg compound.; assay type: functional
Mus musculus [24] = assay: Ability of 12.5 mg/kg of compound to kill tumor cells in mice is expressed as the log of the tumor cell population at the onset of treatment minus the log of the tumor cell population at the end of treatment.; assay type: functional
Mus musculus [25] = assay: Ability of 200 mg/kg of compound to kill tumor cells in mice is expressed as the log of the tumor cell population at the onset of treatment minus the log of the tumor cell population at the end of treatment; assay type: functional
Mus musculus [26] = assay: Ability of 400 mg/kg of compound to kill tumor cells in mice is expressed as the log of the tumor cell population at the onset of treatment minus the log of the tumor cell population at the end of treatment; assay type: functional
Mus musculus [27] = assay: Body Weight Difference (BWD) of test animals with P388 administered with 25 mg/kg compound is determined; assay type: functional; in short: as §1
Mus musculus [28] = assay: Body Weight Difference (BWD) of test animals with P388 administered with 100 mg/kg compound is determined; assay type: functional; in short: as §1
Mus musculus [29] = assay: Toxicity day evaluation was carried out on day 5 for animal dosed with 50 mg/kg compound. Number of animals in initial test groups were 5; assay type: organism-based; design: dose 50 mg/kg; settings: in vivo
Mus musculus [30] = assay: Toxicity day evaluation was carried out on day 5 for animal dosed with 12.5 mg/kg compound. Number of animals in initial test groups were 5; assay type: organism-based; design: dose 12.5 mg/kg; settings: in vivo
Mus musculus [31] = assay: Toxicity day evaluation was carried out on day 5 for animal dosed with 25 mg/kg compound. Number of animals in initial test groups were 5; assay type: organism-based; design: dose 25 mg/kg; settings: in vivo
Mus musculus [32] = assay: Toxicity day evaluation was carried out on day 5 for animal dosed with 100 mg/kg compound. Number of animals in initial test groups were 5; assay type: organism-based; design: dose 100 mg/kg; settings: in vivo
Mus musculus [33] = assay: Body Weight Difference (BWD) of test animals with P388 administered with 200 mg/kg compound is determined; assay type: functional; in short: as §1
Mus musculus [34] = assay: Body Weight Difference (BWD) of test animals with P388 administered with 12.5 mg/kg compound is determined; assay type: functional; in short: as §1
Mus musculus [35] = assay: Body Weight Difference (BWD) of test animals with P388 administered with 50 mg/kg compound is determined; assay type: functional; in short: as §1
Mus musculus [36] = assay: Toxicity day evaluation was carried out on day 5 for animal dosed with 200 mg/kg compound. Number of animals in initial test groups were 5; assay type: organism-based; design: dose 200 mg/kg; settings: in vivo
Mus musculus [37] = assay: Toxicity day evaluation was carried out on day 5 for animal dosed with 50 mg/kg compound; 5/5; assay type: organism-based; design: dose 50 mg/kg; settings: in vivo
Mus musculus [38] = assay: Toxicity day evaluation was carried out on day 5 for animal dosed with 25 mg/kg compound; 5/5; assay type: organism-based; design: dose 25 mg/kg; settings: in vivo
Mus musculus [39] = assay: Toxicity day evaluation was carried out on day 5 for animal dosed with 200 mg/kg compound; 5/5; assay type: organism-based; design: dose 200 mg/kg; settings: in vivo
Mus musculus [40] = assay: The percent of the median survival time of test mice compared to control mice is determined for mice administered with 12.5 mg/kg compound; assay type: functional
Mus musculus [41] = assay: Toxicity day evaluation was carried out on day 5 for animal dosed with 100 mg/kg compound; 5/5; assay type: organism-based; design: dose 100 mg/kg; settings: in vivo
Mus musculus [42] = assay: Toxicity day evaluation was carried out on day 5 for animal dosed with 12.5 mg/kg compound; 5/5; assay type: organism-based; design: dose 12.5 mg/kg; settings: in vivo
Mus musculus [43] = assay: The percent of the median survival time of test mice compared to control mice is determined for mice administered with 25 mg/kg compound; assay type: functional
Mus musculus [44] = assay: The percent of the median survival time of test mice compared to control mice is determined for mice administered with 50 mg/kg compound; assay type: functional
Mus musculus [45] = assay: Toxicity day evaluation was carried out on day 5 for animal dosed with 200 mg/kg compound; 5/6; assay type: organism-based; design: dose 200 mg/kg; settings: in vivo
Mus musculus [46] = assay: Ability of 25 mg/kg of compound to kill tumor cells in mice is expressed as the log of the tumor cell population at the onset of treatment minus the log of the tumor cell population at the end of treatment; assay type: functional

| Structure (SMILES) | Survivors / animals tested (Mus musculus [1]) | BWD (Mus musculus [2]) | Survivors / animals tested (Mus musculus [5]) | Survivors / animals tested (Mus musculus [7]) | BWD (Mus musculus [8]) | BWD (Mus musculus [9]) | T/C (Mus musculus [10]) | Survivors / animals tested (Mus musculus [11]) | BWD (Mus musculus [12]) | Survivors / animals tested (Mus musculus [14]) | BWD (Mus musculus [15]) | BWD (Mus musculus [17]) | Survivors / animals tested (Mus musculus [19]) | T/C (Mus musculus [20]) | also measured |
| --- | --- | --- | --- | --- | --- | --- | --- | --- | --- | --- | --- | --- | --- | --- | --- |
| CSc1nc(COC(=O)NC(C)C)c(COC(=O)NC(C)C)n1Cc1ccccc1 | 6 | -0.5 g | 6 | 6 | -0.3 g | -1.5 g | 110% | 6 | -3.2 g | 6 | -2.2 g | -0.2 g |  |  | KE (Mus musculus [3]): -0.42; Survivors / animals tested (Mus musculus [4]): 3; KE (Mus musculus [6]): -0.32; KE (Mus musculus [13]): -0.39; T/C (Mus musculus [16]): 98% |
| CC(C)NC(=O)OCc1ncn(-c2ccccc2)c1COC(=O)NC(C)C | 6 | 0.8 g | 6 | 6 | 0.6 g | -0.1 g | 97% | 6 | -2.3 g | 6 | 0.2 g | -0.4 g | 6 | 90% | T/C (Mus musculus [18]): 91%; T/C (Mus musculus [21]): 90% |
| CSc1nc(COC(=O)NC(C)C)c(COC(=O)NC(C)C)n1C | 6 | 0 g | 6 | 6 | -1.2 g | 0.4 g | 130% | 6 | -3.4 g | 6 | -1.8 g | 2.6 g | 6 |  | KE (Mus musculus [3]): -0.56; KE (Mus musculus [22]): -0.91; T/C (Mus musculus [23]): 70%; KE (Mus musculus [24]): -1.4 |
| CNC(=O)OCc1nc(SC)n(Cc2ccccc2)c1COC(=O)NC |  | 0.9 g |  | 6 | 0.4 g |  |  | 6 | -1.2 g | 6 | -0.4 g |  | 6 |  | KE (Mus musculus [25]): -0.44; KE (Mus musculus [26]): -0.71 |
| CNC(=O)OCc1nc(-c2ccccc2)n(C)c1COC(=O)NC |  |  |  |  |  |  |  |  |  |  |  |  |  |  | BWD (Mus musculus [27]): 0 g; BWD (Mus musculus [28]): -1 g; Survivors / animals tested (Mus musculus [29]): 5; Survivors / animals tested (Mus musculus [30]): 5; Survivors / animals tested (Mus musculus [31]): 5; T/C (Mus musculus [16]): 98%; Survivors / animals tested (Mus musculus [32]): 5; BWD (Mus musculus [33]): -2.2 g; BWD (Mus musculus [34]): -0.2 g; BWD (Mus musculus [35]): -0.8 g; Survivors / animals tested (Mus musculus [36]): 5 |
| CNC(=O)OCc1ncn(-c2ccccc2)c1COC(=O)NC |  |  |  |  |  |  |  |  |  |  |  |  |  | 99% | Survivors / animals tested (Mus musculus [37]): 5; Survivors / animals tested (Mus musculus [38]): 5; BWD (Mus musculus [27]): 0.2 g; Survivors / animals tested (Mus musculus [39]): 5; BWD (Mus musculus [28]): -0.4 g; T/C (Mus musculus [40]): 99%; Survivors / animals tested (Mus musculus [41]): 5; Survivors / animals tested (Mus musculus [42]): 5; BWD (Mus musculus [33]): -1.2 g; BWD (Mus musculus [34]): -0.4 g; BWD (Mus musculus [35]): -0.8 g; T/C (Mus musculus [43]): 95% |
| CSc1nc(COC(=O)NC(C)C)c(COC(=O)NC(C)C)n1-c1ccccc1 | 6 | 0.3 g | 6 | 6 | -2 g | 0.6 g |  |  | -4.8 g | 6 | -2.8 g | -0.2 g | 6 | 90% | T/C (Mus musculus [18]): 97%; T/C (Mus musculus [44]): 95%; KE (Mus musculus [25]): -1.64; Survivors / animals tested (Mus musculus [45]): 5; KE (Mus musculus [46]): -1.55; T/C (Mus musculus [21]): 100% |
